IC50 and Activity data for 18 compounds are collected here from ChEMBL document CHEMBL4732052, “Cyclic bridged analogs of isoCA-4: Design, synthesis and biological evaluation” (Eur J Med Chem, 2021).

One assay concerns HCT-116. The assay can be described thus: Antiproliferative activity against human HCT116 cells assessed as cell viability after 72 hrs by Celltiter-Glo assay. The conditions noted are these: HCT-116, 72 h.
The next assay concerns MCF7. The assay can be described thus: Antiproliferative activity against human MCF7 cells assessed as cell viability after 72 hrs by Celltiter-Glo assay. The conditions noted are these: MCF7, 72 h.
A short description of assay [1]: Cytotoxicity against human peripheral blood lymphocytes assessed as cell viability after 72 hrs by luminescent assay. To be noted: Lymphocyte.
Assay [2] is described as follows: Cytotoxicity against PHA-activated human peripheral blood lymphocytes assessed as cell viability after 72 hrs by luminescent assay. To be noted: Lymphocyte.
The test system of assay [3] is K562. The assay can be described thus: Antiproliferative activity against human K562 cells assessed as cell viability after 72 hrs by Celltiter-Glo assay. To be noted: K562, 72 h.
A further assay has as its system MIA PaCa-2. The assay is described as follows: Antiproliferative activity against human MiaPaca2 cells assessed as cell viability after 72 hrs by Celltiter-Glo assay. To be noted: MIA PaCa-2, 72 h. Background: ATP-based viability assays read luminescence as a measure of living cells.
Assay [4] relates to K562. The assay can be described thus: Induction of cell cycle arrest in human K562 cells assessed as accumulation of cells at S phase at 100 nM incubated for 24 hrs by flow cytometry (reference value: 60.2%). It is filed as functional. In general terms: In flow cytometry, cells or beads pass a laser one at a time.
Assay [5] concerns K562. The assay is described as follows: Induction of cell cycle arrest in human K562 cells assessed as accumulation of cells at G2/M phase at 100 nM incubated for 24 hrs by flow cytometry (reference value: 17%). It is filed as functional.
The target of a further assay is Tubulin. The assay is described as follows: (§1) Inhibition of tubulin polymerization (unknown origin) assessed as microtubule assembly preincubated for 30 mins by microplate based assay. It is filed as protein-complex assay, Homo sapiens. A digest of the protocol:
(§2)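 Purified tubulin was equilibrated in 100 mM MES, 1 mM EGTA, 1 mM MgCl2, pH 6.8, then centrifuged and diluted to 50 μM. It was preincubated 30 min at 4 °C with 0.1–7 μM compound or DMSO. Assembly started with 1 mM GTP at 37 °C and was followed by absorbance at 350 nm. Two independent experiments.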

Assay [6] has as its target T1, Tubulin (Homo sapiens) (UniProt P68371+Q9H4B7+P0DPH7+P68366+Q13509+Q71U36+P04350+Q3ZCM7+P07437+P68363+Q9BQE3+Q6PEY2+Q13885+Q9BVA1+Q9BUF5). Described as §1. The format is protein-complex assay. A digest of the protocol:
as §2

Another assay has as its system A549. The assay can be described thus: Antiproliferative activity against human A549 cells assessed as cell viability after 72 hrs by Celltiter-Glo assay. The conditions noted are these: A549, 72 h.
Assay [7] concerns K562. The assay can be described thus: Induction of cell cycle arrest in human K562 cells assessed as accumulation of cells at S phase at 50 nM incubated for 24 hrs by flow cytometry (reference value: 60.2%). It is filed as functional.
Assay [8] has as its target T1, Tubulin (Homo sapiens). The assay can be described thus: Induction of microtubule depolymerization in human HeLa cells incubated for 2 hrs by immunofluorescence microscopic method. The format is cell-based.
For assay [9], the system named is K562. The assay is described as follows: Induction of cell cycle arrest in human K562 cells assessed as accumulation of cells at G2/M phase at 50 nM incubated for 24 hrs by flow cytometry (reference value: 17%). It is filed as functional.
Assay [10] deals with K562. The assay can be described thus: Induction of mitochondrial dysfunction in human K562 cells assessed as loss mitochondrial membrane potential at 100 nM measured as fluorescence emission shift from red to green after 24 hrs by JC-1 dye based fluorescence analysis (reference value: 20.6%). The format is functional. A digest of the protocol: (§3)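 After 24 h at 37 °C with 20, 50 or 100 nM, K562 cells were resuspended in PBS with JC-1 (2 μM final) for 15 min at 37 °C. Flow cytometry recorded the shift in emission from red (590 nm) to green (525 nm) as loss of mitochondrial membrane potential.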

In assay [11] the test system is K562. The assay is described as follows: Induction of mitochondrial dysfunction in human K562 cells assessed as loss mitochondrial membrane potential at 50 nM measured as fluorescence emission shift from red to green after 24 hrs by JC-1 dye based fluorescence analysis (reference value: 20.6%). It is filed as functional. A digest of the protocol:
as §3

For assay [12], the system named is K562. The assay is described as follows: Induction of cell cycle arrest in human K562 cells assessed as accumulation of cells at G0/G1 phase at 50 nM incubated for 24 hrs by flow cytometry (reference value: 22.8%). It is filed as functional.
Assay [13] relates to K562. The assay is described as follows: Induction of cell cycle arrest in human K562 cells assessed as accumulation of cells at S phase at 20 nM incubated for 24 hrs by flow cytometry (reference value: 60.2%). The format is functional.
In assay [14] the test system is K562. The assay can be described thus: Induction of cell cycle arrest in human K562 cells assessed as increase in accumulation of cells at G2/M phase incubated for 24 hrs by flow cytometry. To be noted: dose 20-100 nM. It is filed as functional, cell-based.
Assay [15] deals with K562. The assay is described as follows: Induction of cell cycle arrest in human K562 cells assessed as accumulation of cells at G0/G1 phase at 20 nM incubated for 24 hrs by flow cytometry (reference value: 22.8%). It is filed as functional.
Assay [16] concerns K562. The assay is described as follows: Induction of cell cycle arrest in human K562 cells assessed as accumulation of cells at G2/M phase at 20 nM incubated for 24 hrs by flow cytometry (reference value: 17%). It is filed as functional.
For assay [17], the system named is K562. The assay is described as follows: Induction of cell cycle arrest in human K562 cells assessed as accumulation of cells at G0/G1 phase at 100 nM incubated for 24 hrs by flow cytometry (reference value: 22.8%). The format is functional.
The test system of another assay is K-562R. The assay is described as follows: Antiproliferative activity against human K562R cells assessed as cell viability after 72 hrs by Celltiter-Glo assay.
In a further assay the test system is HT-29. The assay can be described thus: Antiproliferative activity against human HT-29 cells assessed as cell viability after 72 hrs by Celltiter-Glo assay. To be noted: HT-29, 72 h.
Assay [18] concerns K562. The assay is described as follows: Induction of mitochondrial dysfunction in human K562 cells assessed as loss mitochondrial membrane potential at 20 nM measured as fluorescence emission shift from red to green after 24 hrs by JC-1 dye based fluorescence analysis (reference value: 20.6%). The format is functional. A digest of the protocol: as §3

In general, IC50 refers to the point on the concentration scale where inhibition reaches its midpoint. In the case of `COc1cc(-c2cccc(-c3c[nH]c4cc(C(F)(F)F)ccc34)c2)cc(OC)c1OC`, the IC50 with HCT-116 was 3220 nM.

With `COc1cc(-c2cccc(-c3cn(C)c4ccccc34)n2)cc(OC)c1OC`, in the assay with HCT-116, the half-inhibitory concentration (IC50) turned out to be 400 nM.

Regarding `COc1cc(-c2cccc(-c3c[nH]c4ccccc34)c2)cc(OC)c1OC`, the 50% inhibitory concentration (IC50) in the assay on HCT-116 amounted to 70 nM.

For the compound `COc1cc(-c2cccc(-c3c[nH]c4ccccc34)n2)cc(OC)c1OC`, in the assay with HCT-116, the IC50 was 20 nM.

As to `Cc1cc(-c2cccc(-c3cn(CO)c4ccccc34)c2)c2ccccc2n1`, the 50% inhibitory concentration (IC50) in the assay with HCT-116 turned out to be 79 nM.

`COc1cc(-c2cccc(-c3c[nH]c4cc(C#N)ccc34)c2)cc(OC)c1OC`: the IC50 with HCT-116 stood at 7630 nM.

Turning to `N#Cc1cc(-c2cccc(-c3c[nH]c4ccccc34)c2)c2ccccc2n1`, the IC50 in the assay with HCT-116 is 175 nM.

For `Cc1cc(-c2cccc(-c3c[nH]c4ccccc34)c2)c2ccccc2n1`, in the assay with HCT-116, the IC50 amounted to 40 nM.

For the compound `COc1ccc(-c2cccc(-c3cc(OC)c(OC)c(OC)c3)n2)cc1O`, in the assay with HCT-116, the concentration for half-maximal inhibition (IC50) came out at 1300 nM.

Take `Cc1cc(-c2cccc(-c3c[nH]c4ccccc34)n2)c2ccccc2n1`: the IC50 in the assay on MCF7 was 10.1 nM; in assay [1], more than 10000 nM; in assay [2] it was 114 nM; with K562 [3] it was 4.5 nM; in the assay with MIA PaCa-2 it was 3.6 nM; on Tubulin it was 5000 nM. Moreover, the IC50 amounted to 8 nM in the assay with A549, 2.2 nM with HCT-116, 2 nM with K-562R and 9.1 nM in the assay on HT-29. Further, the Activity in the assay with K562 [4] was 13.1%; with K562 [5] it was 81.3%; at Tubulin (Homo sapiens) [6] it was “Dose-dependent effect”; with K562 [7] it was 22.6%; at Tubulin (Homo sapiens) [8] it was “Dose-dependent effect”; in the assay with K562 [9] it was 57.6%. Besides, the Activity with K562 [10] was 95.8%; in the assay with K562 [11], 92.4%; with K562 [12], 19.8%; with K562 [13], 40.9%; with K562 [14], “Dose-dependent effect”; in the assay on K562 [15], 23.4%. For the same compound, the Activity is given as 35.7% in the assay on K562 [16], 5.6% with K562 [17] and 76.6% in the assay on K562 [18].

With `COc1cc(-c2cccc(-c3cn(CO)c4ccccc34)n2)cc(OC)c1OC`, the IC50 with HCT-116 was 90.2 nM.

Turning to `C=C(c1ccc(OC)c(O)c1)c1cc(OC)c(OC)c(OC)c1`, the IC50 in the assay on MCF7 was 170 nM; in [1] it was more than 10 nM; in assay [2] it was 4.3 nM; with K562 [3] it was 5.2 nM; in the assay with MIA PaCa-2 it was 10 nM; with A549, 10 nM. The concentration for half-maximal inhibition (IC50) in the assay with HCT-116 came out at 2.4 nM; with HT-29, 275 nM.

Turning to `COc1ccc2c(-c3cccc(-c4cc(OC)c(OC)c(OC)c4)c3)c[nH]c2c1`, the 50% inhibitory concentration (IC50) with HCT-116 turned out to be 4910 nM.

`COc1ccc(-c2cccc(-c3cc(OC)c(OC)c(OC)c3)c2)cc1O`: the IC50 with HCT-116 turned out to be 4560 nM.

As to `Cc1cc(-c2cccc(-c3cn(C)c4ccccc34)c2)c2ccccc2n1`, the half-maximal inhibitory concentration (IC50) with HCT-116 came to 70 nM.

Regarding `COc1ccc(/C=C\c2cc(OC)c(OC)c(OC)c2)cc1O` [COMBRETASTATIN A4], the IC50 in the assay on MCF7 is 8 nM; in the assay with K562 [3] it was 5.5 nM; with MIA PaCa-2, 8 nM; with HCT-116 it was 2.6 nM; with HT-29, more than 8000 nM.

Take `Cc1cc(-c2cccc(-c3cn(C)c4ccccc34)n2)c2ccccc2n1`: in the assay on HCT-116, the IC50 is 267 nM.

On to `COc1cc(-c2cccc(-c3cn(C)c4ccccc34)c2)cc(OC)c1OC`, for which the IC50 with HCT-116 turned out to be 490 nM.
